# Measured values published in ChEMBL document CHEMBL1153905, “Functionalized 3-benzylidene-indolin-2-ones: inducers of NAD(P)H-quinone oxidoreductase 1 (NQO1) with antiproliferative activity” (Bioorg Med Chem, 2009).
# Columns and labels:
# [1] = molecular target: T1, CYP1A1 (Mus musculus, UniProt P00184); test: Induction of CYP1A1 activity in mouse Hepa-1c1c7 cells assessed as induction ratio at 0.01 uM after 48 hrs by EROD assay relative to control; assay type: ADME, cell-based
# T1 sequence (P00184 whole entry): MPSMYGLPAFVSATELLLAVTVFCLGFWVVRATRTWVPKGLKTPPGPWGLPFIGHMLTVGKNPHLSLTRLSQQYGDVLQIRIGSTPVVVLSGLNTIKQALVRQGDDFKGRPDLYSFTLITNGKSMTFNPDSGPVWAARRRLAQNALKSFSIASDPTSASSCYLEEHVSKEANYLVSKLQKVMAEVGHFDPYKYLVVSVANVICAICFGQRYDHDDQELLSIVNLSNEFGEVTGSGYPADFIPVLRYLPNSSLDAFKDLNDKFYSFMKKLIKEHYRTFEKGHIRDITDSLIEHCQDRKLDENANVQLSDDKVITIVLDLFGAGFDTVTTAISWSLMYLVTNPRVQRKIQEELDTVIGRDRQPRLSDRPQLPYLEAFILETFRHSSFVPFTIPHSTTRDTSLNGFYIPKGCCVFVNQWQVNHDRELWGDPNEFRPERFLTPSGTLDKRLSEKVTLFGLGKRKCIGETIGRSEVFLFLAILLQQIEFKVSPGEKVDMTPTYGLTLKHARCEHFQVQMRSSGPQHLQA
# [2] = molecular target: NAD(P)H dehydrogenase [quinone] 1 (Mus musculus) (UniProt Q64669); test: Induction of NQO1 activity in mouse Hepa-1c1c7 cells assessed as induction ratio at 0.01 uM after 48 hrs by MTT assay relative to control; assay type: cell-based
# Summary of the method: (§1)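 Hepa1c1c7 cells, 10,000 per well, 24 h, were then treated 48 h (DMSO ≤0.5%). Digitonin/EDTA lysates were assayed for menadione-dependent MTT-formazan formation using a G6P/G6PDH NADPH-generating mix with FAD at pH 7.4. The reaction ran 5 min, was stopped with dicoumarol, and read at A590. Degree of induction = (A test − blank)/(A control − blank). Ratios were read off the induction–concentration plot at the EROD test concentration.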
# [3] = molecular target: NAD(P)H dehydrogenase [quinone] 1 (Mus musculus) (UniProt Q64669); test: Induction of NQO1 activity in mouse Hepa-1c1c7 cells assessed as drug level required to double basal enzyme activity after 48 hrs by MTT assay; assay type: cell-based
# Summary of the method: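 Hepa1c1c7 cells were grown in α-MEM with charcoal-treated FCS, 10,000 per well, 24 h. Compound was given 48 h (DMSO ≤0.5%) over a 10–100-fold range below cytotoxic levels, up to 25 µM. Cells were lysed with digitonin/EDTA. NQO1 was assayed by menadione-driven MTT reduction (G6P/G6PDH/NADP, FAD, Tris pH 7.4), quenched with dicoumarol, A590. CD is the concentration doubling basal activity, taken from the induction–concentration plot; mean ± SD, n = 3.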
# [4] = Ratio of induction of NQO1 activity to induction of CYP1A1 activity in mouse Hepa-1c1c7 cells at 0.01 uM after 48 hrs
# [5] = Cytotoxicity against mouse Hepa-1c1c7 cells after 48 hrs by MTT assay; assay type: cell-based; conditions: hepa-1c1c7, 48 h
# Summary of the method: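 Murine hepatoma cells in α-MEM with 10% heat- and charcoal-treated fetal calf serum, passages 6–17; MTT read-out as for the cancer lines but with 48 h compound exposure. Highest concentration tested 25 µM. IC50 from survival-versus-concentration curve; mean and SD, n = 3.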
# [6] = molecular target: T1, CYP1A1; test: Induction of CYP1A1 activity in mouse Hepa-1c1c7 cells assessed as induction ratio at 50 nM after 48 hrs by EROD assay relative to control; assay type: ADME, cell-based
# Summary of the method: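 Hepa1c1c7 cells were seeded at 10,000 per well and grown 24 h. They were then exposed 48 h to compound (final DMSO 0.5% v/v) at about 4 × the NQO1 CD. After a PBS wash, cells got 5 µM 7-ethoxyresorufin plus 2 mM salicylamide in medium, 37 °C, 40 min. Resorufin was read at ex 530/em 590 nm, corrected for compound fluorescence. Ratio = (F treated − blank)/(F DMSO control − blank); mean ± SD, n = 3.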
# [7] = molecular target: NAD(P)H dehydrogenase [quinone] 1 (Mus musculus) (UniProt Q64669); test: Induction of NQO1 activity in mouse Hepa-1c1c7 cells assessed as induction ratio at 50 nM after 48 hrs by MTT assay relative to control; assay type: cell-based; summary of the method: as §1
# [8] = Ratio of induction of NQO1 activity to induction of CYP1 activity in mouse Hepa-1c1c7 cells at 50 nM after 48 hrs
# NAD(P)H dehydrogenase [quinone] 1 (Mus musculus), sequence (Q64669 whole entry): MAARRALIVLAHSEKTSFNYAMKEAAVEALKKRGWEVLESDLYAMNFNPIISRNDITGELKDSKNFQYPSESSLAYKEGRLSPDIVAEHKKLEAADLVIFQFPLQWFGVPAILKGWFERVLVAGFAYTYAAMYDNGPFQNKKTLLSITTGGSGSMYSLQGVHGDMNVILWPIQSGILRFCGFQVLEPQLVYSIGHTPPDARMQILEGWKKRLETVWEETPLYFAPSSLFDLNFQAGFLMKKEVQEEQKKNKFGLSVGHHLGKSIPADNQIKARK
"fold induction at 48 h, 0.01 µM [1]",Ratio [2],CD [3] [µM],"fold induction at 48 h, 0.05 µM [6]",Ratio [7],SMILES,Ratio [4],IC50 [5] [µM],Ratio [8]
1.13,1.83,0.028,–,–,O=c1cc(-c2ccccc2)oc2ccc3ccccc3c12 [BETA-NAPHTHOFLAVONE],1.62,–,–
–,–,–,2.09,2.88,O=C1Nc2ccccc2/C1=C1\C(=O)Nc2cc(Cl)ccc21,–,> 25,1.38
